# The source made the active and inactive calls. The calls are words filed in the database; no cut-off is given here.
# Columns and labels:
# [1] = tested on: COR-L23; experiment: Ratio of GI50 for SAHA to compound for doxorubicin-resistant human COR-L23 cells after 72 hrs by WST-1 assay; format: functional
# Summary of the method: (§1)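 Cells seeded at (1-5) × 10³/well in serum-containing medium and grown 24 h at 37 °C, 5% CO₂. They were then exposed for 72 h to HDAC inhibitor (0.6-10000 nM), with SAHA run alongside in the same panel. WST-1 was added for the final 4 h and read at 450 nm (650 nm reference). GI50 taken as 50% inhibition of the vehicle response, n = 6.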
# [2] = Antiproliferative activity against human […] cells after 72 hrs by WST-1 assay; format: functional; conditions: Homo sapiens, MCR5-SV2, 72 h
# Summary of the method: (§2)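 Cells seeded at (1-5) × 10³/well in serum-containing medium for 24 h at 37 °C, 5% CO₂. Inhibitor added at 0.6-10000 nM for 72 h, with WST-1 pulse over the final 4 h. Formazan read at 450 nm (reference 650 nm). Expressed as % inhibition of vehicle response; GI50 is the concentration inhibiting 50% of vehicle response; n = 6 replicates.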
# [3] = Aqueous solubility of the compound in PBS at pH 7.4; format: physicochemical
# [4] = tested on: COR-L23; experiment: Antiproliferative activity against human COR-L23 cells after 72 hrs by WST-1 assay; format: functional; conditions: Homo sapiens, COR-L23, 72 h; summary of the method: as §2
# [5] = Drug level in tumor of BALB/c mouse at 50 mg/kg, po administered daily for 14 days; format: ADME, organism-based, Neoplasm; set-up: dose 50 mg/kg, route oral; conditions: read-out: Drug uptake
# Summary of the method: (§3)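 HCT116 xenografts in female nude BALB/c mice, run at EpiStem. Oral daily dosing for 14 days in 5% DMSO-saline at 50 or 75 mg/kg. Tumor volume measured relative to start; drug concentrations in tumor and plasma measured.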
# [6] = tested on: HCT-116; experiment: Antiproliferative activity against human HCT116 cells after 72 hrs by WST-1 assay; format: functional; conditions: Homo sapiens, HCT-116, 72 h; summary of the method: as §2
# [7] = Half life in rat at 10 mg/kg, po; format: ADME, organism-based; set-up: dose 10 mg/kg, route oral; conditions: in vivo
# Summary of the method: (§4)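 Rat single dose, iv 1 mg/kg or po 10 mg/kg, both in 1% DMSO-HPβC (11.25% w/v). AUC0-t in ng h/mL, clearance in (mL/min)/kg, t1/2 in h, F in %.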
# [8] = tested on: DU-145; experiment: Ratio of GI50 for SAHA to compound for human DU145 cells after 72 hrs by WST-1 assay; format: functional; summary of the method: as §1
# [9] = tested on: Rattus norvegicus; experiment: Oral bioavailability in rat at 10 mg/kg; format: ADME, organism-based; conditions: in vivo; summary of the method: as §4
# [10] = tested on: HCT-116; experiment: Cell cycle arrest in human HCT116 cells assessed as accumulation at sub-G1 phase at 300 nM after 15 hrs by propidium iodide staining based flow cytometric analysis; format: functional
# [11] = tested on: MOLT-4; experiment: Ratio of GI50 for SAHA to compound for human MOLT4 cells after 72 hrs by WST-1 assay; format: functional; summary of the method: as §1
# [12] = tested on: PC-3; experiment: Ratio of GI50 for SAHA to compound for human PC3 cells after 72 hrs by WST-1 assay; format: functional; summary of the method: as §1
# [13] = tested on: LoVo; experiment: Antitumor activity against human LoVo cells xenografted in nude BALB/c mouse assessed as reduction in tumor volume at 25 mg/kg, po administered QD for 19 days; format: functional, organism-based; set-up: dose 25 mg/kg
# Summary of the method: (§5)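 LoVo colorectal xenograft grown subcutaneously in female BALB/c nude mice, run at EpiStem. Compound given orally daily at 25 or 50 mg/kg; tumor volume followed.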
# [14] = tested on: Rattus norvegicus; experiment: AUC (0 to t) in rat at 1 mg/kg, iv; format: ADME, organism-based, Plasma; set-up: dose 1 mg/kg, route intravenous; conditions: in vivo; summary of the method: as §4
# [15] = tested on: HCT-116; experiment: Ratio of GI50 for SAHA to compound for human HCT116 cells after 72 hrs by WST-1 assay; format: functional; summary of the method: as §1
# [16] = tested on: LoVo; experiment: Ratio of GI50 for SAHA to compound for human LoVo cells after 72 hrs by WST-1 assay; format: functional; summary of the method: as §1
# [17] = tested on: LoVo; experiment: Antitumor activity against human LoVo cells xenografted in nude BALB/c mouse assessed as reduction in tumor volume at 50 mg/kg, po administered QD for 19 days; format: functional, organism-based; set-up: dose 50 mg/kg; summary of the method: as §5
# [18] = tested on: HepG2; experiment: Ratio of GI50 for SAHA to compound for human HepG2 cells after 72 hrs by WST-1 assay; format: functional; summary of the method: as §1
# [19] = tested on: Rattus norvegicus; experiment: AUC (0 to t) in rat at 10 mg/kg, po; format: ADME, organism-based, Plasma; set-up: dose 10 mg/kg, route oral; conditions: in vivo; summary of the method: as §4
# [20] = tested on: HuT78; experiment: Ratio of GI50 for SAHA to compound for human HUT78 cells after 72 hrs by WST-1 assay; format: functional; summary of the method: as §1
# [21] = tested on: U-937; experiment: Ratio of GI50 for SAHA to compound for human U937 cells after 72 hrs by WST-1 assay; format: functional; summary of the method: as §1
# [22] = AUC (0 to t) in dog at 1 mg/kg, iv; format: ADME, organism-based, Canis lupus familiaris; set-up: dose 1 mg/kg, route intravenous; conditions: plasma
# Summary of the method: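 Dog single dose: iv 1 mg/kg in 5% DMSO-HPβC (11.25% w/v); po 10 mg/kg in 5% DMSO-saline. AUC0-t in ng h/mL, clearance in (mL/min)/kg, t1/2 in h, F in %.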
# [23] = Ratio of GI50 for SAHA to compound for human […] cells after 72 hrs by WST-1 assay; format: functional; summary of the method: as §1
# [24] = tested on: A549; experiment: Ratio of GI50 for SAHA to compound for human A549 cells after 72 hrs by WST-1 assay; format: functional; summary of the method: as §1
# [25] = tested on: Mus musculus; experiment: In-vivo inhibition of HDAC6 in human HCT116 cells xenografted CrTac:NCr-Fox1 nude mouse assessed as alpha-tubulin acetylation at 50 mg/kg, po administered daily for 16 days by Western blot analysis relative to control; format: functional, organism-based; set-up: dose 50 mg/kg; conditions: HCT-116
# Summary of the method: (§6)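 Female CrTac:NCr-Fox1(nu) mice, 6-8 weeks old, bearing bilateral sc HCT116 tumors (2 million cells). Daily oral 50 mg/kg in 10% DMSO-saline from day 6 (tumors ~5 mm) to day 16; vehicle controls. Tumor lysates taken 0.5, 1.0 and 4 h after the last dose. Western blot for acetylated histone H3 or α-tubulin, normalized to GAPDH.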
# [26] = tested on: Mus musculus; experiment: Toxicity in human HCT116 cells xenografted CrTac:NCr-Fox1 nude mouse at 50 mg/kg, po administered daily for 16 days; format: organism-based, HCT-116; set-up: dose 50 mg/kg, route oral; conditions: in vivo, 384 h
# Summary of the method: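 Female CrTac:NCr-Fox1(nu) athymic mice, 6-8 weeks old, given bilateral sc HCT116 implants (2 million cells). Oral dosing at 50 mg/kg in 10% DMSO-saline, once daily from day 6 (tumors ~5 mm mean diameter) until day 16. Controls received vehicle. Tumor size and body weight recorded three times weekly.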
# [27] = Ratio of drug level in spleen to plasma of CrTac:NCr-Fox1(nu) athymic mouse at 50 mg/kg, po administered daily for 16 days; format: ADME, organism-based; set-up: dose 50 mg/kg, route oral
# Summary of the method: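 Female CrTac:NCr-Fox1(nu) athymic mice, 6-8 weeks old, inoculated bilaterally sc with 2 million HCT116 colon carcinoma cells. Dosing at 50 mg/kg po daily in 10% DMSO-saline started on day 6 (tumors approx. 5 mm diameter). Controls received vehicle alone. On day 16, plasma, spleen and tumor were collected and frozen for PK assays of drug levels.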
# [28] = tested on: Mus musculus; experiment: In-vivo inhibition of HDAC1 in human HCT116 cells xenografted CrTac:NCr-Fox1 nude mouse assessed as histone acetylation at 50 mg/kg, po administered daily for 16 days measured after hrs by Western blot analysis relative to control; format: functional, organism-based; set-up: dose 50 mg/kg; conditions: HCT-116; summary of the method: as §6
# [29] = Drug level in tumor of BALB/c mouse at 75 mg/kg, po administered daily for 14 days; format: ADME, organism-based, Neoplasm; set-up: dose 75 mg/kg, route oral; conditions: read-out: Drug uptake; summary of the method: as §3
compound,measurement,setting,value
O=C(NO)c1cnc(N2C[C@@H]3[C@H](C2)[C@H]3NCc2ccc3cc(F)ccc3n2)nc1 [NANATINOSTAT],RatioGI50,[1],5
same,GI50,[2],110 nM
same,solubility,[3],1 µg/mL
same,GI50,[4],105 nM
same,concentration at 336 h,[5],133 ng/mL
same,GI50,[6],72 nM
same,half-life,[7],5.2 h
same,RatioGI50,[8],21.9
same,F,[9],27%
same,Activity,[10],21%
same,RatioGI50,[11],21.6
same,RatioGI50,[12],12.5
same,Activity,[13],Active
same,AUCt,[14],124 ng·h/mL
same,RatioGI50,[15],10.3
same,RatioGI50,[16],12.1
same,Activity,[17],Active
same,RatioGI50,[18],20
same,AUCt,[19],102 ng·h/mL
same,RatioGI50,[20],9.5
same,RatioGI50,[21],8.7
same,AUC(0-t),[22],241 ng·h/mL
same,RatioGI50,[23],19
same,RatioGI50,[24],22.8
O=C(NO)c1cnc(N2C[C@@H]3[C@H](C2)[C@H]3NCc2ccc(Cl)cc2)nc1,GI50,[4],210 nM
same,inhibition,[25],inactive
same,GI50,[6],210 nM
same,Activity,[26],Non-toxic
same,Activity,[10],23%
same,Kp at 384 h,[27],4
same,inhibition,[28],Active
same,concentration at 336 h,[29],28 ng/mL
same,AUC(0-t),[22],265 ng·h/mL
